Source: PubChem (Broad Institute)
ARNT-TACC3 inh – disrupts binding between human ARNT and TACC3; Q9Y6A5; AlphaScreen His-ARNT PAS-B/GST-TACC3 binding, luminescence; TACC3 fragment carries E629A point mutation; inhibition, % at 9.99 µM; 0.66% of 390,000 active;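 active = mean inhibition of replicates at least 50% and at least half of replicates each reaching 50%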
CAL PDZ FP-1 – CAL PDZ (human) peptide binding inhibition; purified CAL PDZ, TMR-peptide fluorescence polarization, 1 h; inhibition, % at 24.9 µM; 0.92% of 300,000 active; AID 602252;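 active = mean inhibition of at least 30% with at least half of replicates also reaching 30%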
CAL PDZ FP-2 – human CAL PDZ-peptide interaction inhibition; Q9HD26; 0.02% of 330,000 active; inhibition, % at 20 µM; purified CAL PDZ, TMR-peptide fluorescence polarization, 1 h;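 active = highest replicate inhibition of at least 40%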
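Test system: tagged CAL PDZ domain / Buffer or medium: sodium phosphate/NaCl buffer pH 7.4 with TCEP, IgG, Thesit / Reagent: TMR-labelled reporter peptide T*-PRC34 bound in PDZ groove / Compound dosing: single point, 20 µM / Schedule: 1 h incubation at room temperature before polarization reading / Technique: fluorescence polarization (mP) / Benchmarks: unlabelled peptide, DMSO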
A number is an active result; - = inactive; . = no result shown; + = active, no number. Rows were chosen to be rich in hits. Some 1.2% of all compounds tested hit in one or more screens of this group.

SMILES	ARNT-TACC3 inh	CAL PDZ FP-1	CAL PDZ FP-2
C[C@@H]1CN([C@H](C)CO)C(=O)Cc2cc(N(C)C)ccc2O[C@H]1CN(C)S(=O)(=O)c1ccccc1	-	.	.
Cc1cccc(NC(=O)C2CCN(S(C)(=O)=O)CC2)c1C	-	55.3	-
CC(=O)NCCNC(=O)c1oc2ccccc2c1CSc1ncn[nH]1	-	72	-
O=S(=O)(NCc1cc(-c2ccc(Cl)cc2)no1)c1ccc(Cl)cc1	-	44	-
CC(=O)N(C)C[C@H]1Oc2cc(C#Cc3ccccc3)ccc2S(=O)(=O)N([C@H](C)CO)C[C@H]1C	-	.	.
CC12C(=O)N(Cc3ccco3)C(=O)C1C1c3ccccc3C2c2ccccc21 (stereo not given)	-	103	.
Cc1ccnc2c1ccc1ccccc12	-	-	-
C[C@@H]1CN([C@H](C)CO)C(=O)Cc2cc(NS(=O)(=O)c3ccc(F)cc3)ccc2O[C@H]1CN(C)CC1CCCCC1	-	.	.
CCOC(=O)C1(C)Oc2ccccc2C(c2ccc(OC)cc2)=C1C(=O)OC (stereo not given)	-	-	-
CCN1CSC(=S)N(Cc2ccccc2)C1	-	-	-
O=C(C[C@H]1C[C@@H]2c3cc(NC(=O)Nc4ccc(C(F)(F)F)cc4)ccc3O[C@@H]2[C@H](CO)O1)NCc1ccc2c(c1)OCO2	-	.	.
Nc1c(Cl)ncnc1N/N=C/c1ccnc2ccccc12	-	-	-
CCCCC(=O)NC(c1ccccc1Cl)c1ccc2cccnc2c1O (stereo not given)	-	58	-
C[C@H]1CN([C@@H](C)CO)C(=O)c2cc(C#CC3CCCCC3)cnc2O[C@@H]1CN(C)Cc1cncnc1	-	.	.
NS(=O)(=O)c1ccc(NC(=O)c2cc(Cl)ccc2Cl)cc1	-	-	-
CCC(=O)N(C)C[C@@H]1Oc2ncc(-c3ccccc3C)cc2C(=O)N([C@@H](C)CO)C[C@@H]1C	-	.	.
C[C@@H]1CN([C@H](C)CO)C(=O)c2cccc(NS(=O)(=O)c3ccc(Cl)cc3)c2O[C@@H]1CN(C)C(=O)Nc1ccc2c(c1)OCO2	-	.	.
C[C@@H]1CN([C@@H](C)CO)S(=O)(=O)c2ccc(C3=CCCC3)cc2O[C@@H]1CN(C)C(=O)CN(C)C	-	.	.
Cc1ccc(S(=O)(=O)/N=C(/c2ccccc2)N2CCOCC2)cc1	-	-	-
Cc1cc(NC(=O)CSc2nnc(C)o2)no1	46.8	-	-
Nc1c2c(nc3ccccc13)CSCC2	-	50	-
CN(C)C(=O)[C@H]1N[C@H]2c3ccc(-c4ccc(F)cc4)c(=O)n3C[C@H]2[C@@H]1CO	-	.	.
CCC(c1nnc(SCC(=O)NC23CC4CC(CC(C4)C2)C3)o1)N(C)C (stereo not given)	-	-	.
Cc1c(C(=O)N2CCOCC2)c(S(=O)(=O)Nc2cccc(C#N)c2)c(C)n1C	-	68	-
COc1ccc(NC(=O)c2c(NC(=O)CNCc3ccco3)sc3c2CCC3)cc1	-	-	.
SMILES	ARNT-TACC3 inh	CAL PDZ FP-1	CAL PDZ FP-2
Cc1ccc(S(=O)(=O)N(C)C[C@@H]2Oc3c(NC(=O)NC4CCCCC4)cccc3C(=O)N([C@H](C)CO)C[C@@H]2C)cc1	+	.	.
CCCN(C)C[C@H]1Oc2cc(C#Cc3cccnc3)ccc2S(=O)(=O)N([C@H](C)CO)C[C@@H]1C	-	.	.
CCN(CC)C(=O)COc1coc(CN2CCN(c3ccc(F)cc3)CC2)cc1=O	-	-	-
Cc1c(C(=O)N2CCN(c3ccc(F)cc3)CC2)sc2nc3n(c(=O)c12)CCC3	-	86.1	-
COc1ccc(NC(=O)CSc2nnc(-c3ccoc3C)n2CCc2ccccc2)cc1	-	103	.
O=C(Cc1ccccc1)NN=Cc1ccccc1	-	-	-
Cc1nnc(SCC(=O)Nc2nccs2)s1	-	79	-
O=C(CSc1nnc(-c2ccc(O)cc2)o1)Nc1ccccc1	.	61.8	-
O=C(C[C@H]1C[C@H]2c3cc(NC(=O)Nc4ccc(F)cc4)ccc3O[C@H]2[C@H](CO)O1)NC1CCCC1	-	.	.
Cc1ccccc1NC(=O)CN1C(=O)CSc2ccc(S(=O)(=O)N3CCCC3)cc21	-	-	-
CC=Cc1ccc2n(c1=O)C[C@H]1[C@H](CO)[C@@H](C(=O)NCc3ccccc3)N(C)[C@@H]21 (mixture of isomers)	-	.	.
CCOc1ccc(-n2nc3ccc(N)cc3n2)cc1	-	-	-
CN1CCCN(C(=O)c2cccc(Br)c2)CC1	-	-	-
CC(C)Cc1ccc(CN2CC[C@@H](NS(=O)(=O)c3ccccc3)C2)cc1	-	.	.
Cc1ccc(C)c(NC(=O)CN(C)C(=O)c2ccc3c(=O)n4c(nc3c2)CCC4)c1	-	49	-
